Assay outcomes deposited in PubChem by Broad Institute.
S100A4 inh HTS – inhibitors of human S100A4 binding to myosin IIA peptide; P26447; S100A4/TAMRA-MyoIIA peptide fluorescence polarization; AID 652163; inhibition, % at 10.7 µM; hit rate 0.14% among 360,000;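 active means mean inhibition of at least 70% across replicates, with every replicate also reaching that level; inconclusive means mean inhibition reaches 70% but some replicates fall short; inactive means mean inhibition below 70%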
Target sequence (P26447 whole entry, looked up): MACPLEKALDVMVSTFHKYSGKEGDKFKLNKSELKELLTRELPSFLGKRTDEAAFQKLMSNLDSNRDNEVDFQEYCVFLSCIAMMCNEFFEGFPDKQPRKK
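Test system – S100A4 monomer (human) · Compound – single-point compound testing · Schedule – 5 min incubation before reading · Probe or stimulus – TAMRA-labelled myosin IIA heavy-chain peptide probe, 5 nM · Benchmarks – neutral control DMSO, positive control TFP · Medium – Calcium-containing HEPES buffer, pH 7.2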
PfHsp90 set2 – inhibits growth of yeast expressing Plasmodium falciparum Hsp90 | AID 504621 | S. cerevisiae expressing PfHsp90, BacTiter-Glo ATP, 48 h; yeast lacking PDR1 and PDR3 efflux regulators | inhibition, % at 9.4 µM | hit rate 0.32% among 310,000;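 active means every replicate shows inhibition above about 80%, whatever the replicate mean, limit read from the data; inconclusive means mean inhibition reaches the set limit but some replicate falls short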;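 further: 0% = DMSO neutral controls and 100% = 20 µM radicicol positive controls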
DENV2 CPE rescue – DENV2-induced cell death inhibition. AID 651640. DENV2-infected cells, cytopathic effect rescue, plate reader. CPE inhibition, % at 9.99 µM. hit rate 1.7% among 350,000; in the data active means CPE inhibition above about 20%, passing the limit was not always enough; inconclusive means no clear call, values can overlap the other calls; tested in BHK-21 cells;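 further: 0% = median of neutral control wells and 100% = median of positive control wells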
Cneo AK release – causes C. neoformans cell lysis. adenylate kinase release luminescence, 4 h; normalised: neutral wells 0, clomiphene wells 100. lysis activity, % at 15 µM. hit rate 0.2% among 360,000. AID 651654;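 active means mean lysis activity across replicates of at least 80%, whatever share of replicates individually reach that level; inactive means mean lysis activity below 80%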
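Assay system: Cryptococcus neoformans yeast cells / Dosing: single-point compound dose / Timing: 4 h at 37 °C static, read 1 h later / Measured by: luminescence of released adenylate kinase using an AK detection reagent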
rRNA inh HTS – selective bacterial rRNA inhibition in E. coli | E. coli WT GFP vs humanized-ribosome RFP mutants, fluorescence, 24 h; hits give low values; DMSO median 0, no signal -100 | GFP signal change (wild-type ribosome), % (concentration not given with the values) | hit rate 1.6% among 350,000;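 active means significant combined selectivity score with lowered wild-type GFP, culture density cut under 30%, mutant RFP and density less affected; inactive means any of these conditions unmet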
AF4-AF9 inh – MLL-AF4/AF9 protein interaction inhibition | inhibition, % at 10 µM | hit rate 0.47% among 350,000 | AID 651704 | AlphaScreen, biotin-AF4 peptide binding to FLAG-AF9;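 active means every replicate reaching a set inhibition limit, whatever the replicate mean, cut at about 25% in these data; inconclusive means mean inhibition reaches that limit but some replicates miss it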;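 further: 0% = plate neutral control median and 100% = total signal loss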
Target sequence (P42568 whole entry, looked up): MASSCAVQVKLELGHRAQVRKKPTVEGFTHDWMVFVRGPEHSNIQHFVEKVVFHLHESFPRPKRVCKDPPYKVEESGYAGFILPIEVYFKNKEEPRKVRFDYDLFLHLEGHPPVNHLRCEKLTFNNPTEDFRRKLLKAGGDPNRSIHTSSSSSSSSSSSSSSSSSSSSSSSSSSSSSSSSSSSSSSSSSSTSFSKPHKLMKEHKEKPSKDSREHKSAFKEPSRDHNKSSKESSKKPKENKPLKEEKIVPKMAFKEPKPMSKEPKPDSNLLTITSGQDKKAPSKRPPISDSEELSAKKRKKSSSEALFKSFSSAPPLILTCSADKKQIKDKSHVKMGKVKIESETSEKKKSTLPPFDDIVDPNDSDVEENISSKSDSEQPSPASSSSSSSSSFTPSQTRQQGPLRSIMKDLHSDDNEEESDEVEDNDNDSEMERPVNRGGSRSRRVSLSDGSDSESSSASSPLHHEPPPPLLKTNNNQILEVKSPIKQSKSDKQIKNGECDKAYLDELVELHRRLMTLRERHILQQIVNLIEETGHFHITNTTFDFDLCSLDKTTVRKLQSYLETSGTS
The depositor's hits bear a star; ? = inconclusive; nt = not tested or not shown; ! = repeats disagree. Hits are enriched below; roughly 3.2% of the tested compounds scored in any of these assays.

SMILES | S100A4 inh HTS | PfHsp90 set2 | DENV2 CPE rescue | Cneo AK release | rRNA inh HTS | AF4-AF9 inh
c1cnc2c(c1)ccc1cccnc12 | 2 | 125*! | 6 | -1 | -51 | -4
CC(=O)N1CCN(C(=O)COC(=O)COc2c(C)cc(C)cc2C)CC1 | -2 | -19 | 84* | 1 | 4 | 1
Clc1ccc2c(c1)c1ccccc1n2CN1CCOCC1 | -4 | 7 | nt | -4 | -33* | nt
C[C@@H]1CN([C@H](C)CO)C(=O)Cc2cc(N(C)C)ccc2O[C@H]1CN(C)Cc1ccc(C(=O)O)cc1 | 19 | nt | -6 | -4 | 5 | -3
CCCNC(=O)[C@@H]1[C@@H](CO)[C@@H]2Cn3c(ccc(-c4ccccc4OC)c3=O)[C@@H]2N1C(=O)CC | -12 | nt | -3 | -1 | -1 | -3
CC(C)NC(=O)N1[C@@H](CO)[C@@H](c2ccccc2)C12CN(C(=O)Cc1cccnc1)C2 | 125* | nt | 6 | nt | -1 | -8
O=C(C[C@@H]1C[C@H]2c3cc(NC(=O)c4ccc5c(c4)OCO5)ccc3O[C@H]2[C@@H](CO)O1)NCC1CC1 | 0 | nt | 27* | 11 | -4 | -2
O=C(C[C@@H]1C[C@@H]2c3cc(NC(=O)NC4CCCC4)ccc3O[C@@H]2[C@@H](CO)O1)NCCc1ccccc1 | 33 | nt | -5 | -1 | 2 | -1
CSCCC(NS(=O)(=O)c1cccs1)C(=O)NCc1ccccc1 (configuration not stated) | -18 | -8 | 36* | nt | 1 | -3
CCCC#Cc1ccc([C@H]2[C@@H](CO)N3CCCCN(Cc4ccncc4)C[C@H]23)cc1 | -5 | nt | -25 | -2 | 3 | -5
COc1ccc(NC(=O)Nc2cccc3c2O[C@H](CN(C)Cc2ccc(C(=O)Nc4ccccc4N)cc2)[C@@H](C)CN([C@@H](C)CO)C3=O)cc1 | -6 | nt | -11 | -2 | -9 | 3
Clc1ccc(CNC2CCN(Cc3ccccc3)CC2)cc1 | -2 | 11 | 16 | 8 | 11 | -4
C[C@@H]1CN([C@H](C)CO)S(=O)(=O)c2ccc(-c3ccc(C(=O)N(C)C)cc3)cc2O[C@H]1CN(C)C(=O)Cc1ccccn1 | -3 | nt | -5 | 93*! | 11 | 0
CO[C@H]1CN(C)C(=O)c2ccc(NC(=O)c3cccc(F)c3)cc2OC[C@@H](C)N(CC2CC2)C[C@@H]1C | 7 | nt | -9 | 6 | 1 | 0
C[C@H]1CCCCO[C@H](CN(C)Cc2ccc(C(F)(F)F)cc2)[C@@H](C)CN([C@@H](C)CO)C(=O)c2cc(NC(=O)Nc3ccc4c(c3)OCO4)ccc2O1 | 153* | nt | -9 | 2 | -5 | 2
O=C(CSc1nc2ccccc2[nH]1)Nc1cccc(S(=O)(=O)N2CCOCC2)c1 | 1 | 4 | 2 | 1 | -36* | -14
CC(C)C1CC(CCNCc2ccc3c(c2)OCO3)(c2ccccc2)CCO1 (configuration not stated) | -2 | -4 | 9 | nt | -24* | 5
CN1CCN(CCCOc2ccc(-c3ccccc3)cc2)CC1 | -4 | 25 | -9 | 2 | 3 | 7
Cc1ccc(C(=O)Nc2nnc(-c3ccncc3)o2)cc1 | -14 | -7 | 1 | nt | -31 | -2
C[C@H](CO)N1C[C@H](C)[C@@H](CN(C)C(=O)C2CCCCC2)Oc2cc(-c3ccncc3)ccc2S1(=O)=O | nt | nt | nt | nt | -5 | nt
COc1ccc(CN(C)C[C@@H]2OCCCC[C@H](C)Oc3ccc(NS(=O)(=O)c4ccccc4)cc3C(=O)N([C@H](C)CO)C[C@H]2C)cc1 | 7 | nt | 32* | 4 | 7 | 1
C[C@@H]1CCCCO[C@@H](CN(C)C(=O)CCCN(C)C)[C@H](C)CN([C@H](C)CO)C(=O)c2cc(NC(=O)Nc3ccccc3)ccc2O1 | 5 | nt | -1 | -1 | 0 | 12
CCC(=O)N1[C@@H](CO)[C@H](c2ccccc2)C12CN(C(=O)NC1CCCC1)C2 | -36 | nt | 15 | nt | 6 | -3
CC(C)(C)N1CC23CCC(C[C@@H]2C1=O)O3 (some centres not stated) | -20 | 0 | 39* | 4 | 5 | -3
COc1ccc(C(=O)NC(=S)NCc2cccnc2)cc1OC | -5 | 7 | -7 | -1 | -29* | -3
SMILES | S100A4 inh HTS | PfHsp90 set2 | DENV2 CPE rescue | Cneo AK release | rRNA inh HTS | AF4-AF9 inh
Cc1cc(C[n+]2cc(Br)ccc2N)c2ncccc2c1 | -2 | 16 | 35* | nt | 17 | 0
Nc1ccccc1C#Cc1ccccc1 | -6 | -3 | 110* | -5 | 4 | 0
O=C(Nc1ccccc1Cl)N1C[C@@H]2[C@H](c3ccccc31)[C@@H](CO)N2Cc1ccncc1 | 22 | nt | -5 | 2 | -11 | -2
CCC(=O)N1CCC2(CC1)CN(C(=O)CN1CCOCC1)[C@H](CO)c1[nH]c3cc(OC)ccc3c12 | -18 | nt | 40* | nt | 4 | 1
Cc1ccc(Nc2nc(N)c([N+](=O)[O-])c(N3CCOCC3)n2)cc1 | nt | -19 | nt | nt | nt | nt
C[C@H](CO)N1C[C@H](C)[C@H](CN(C)C(=O)CN(C)C)Oc2cc(C#Cc3ccccc3)ccc2S1(=O)=O | -2 | nt | 5 | 8 | 0 | 16
C[C@@H]1CN([C@@H](C)CO)C(=O)c2cc(NS(=O)(=O)c3ccc(Cl)cc3)ccc2O[C@@H](C)CCCCO[C@@H]1CN(C)Cc1ccc2c(c1)OCO2 | 19 | nt | 15 | -8 | -3 | -7
N#CC1=C(N)Oc2cc3c(cc2C1c1ccc(Cl)cc1)OCO3 (configuration not stated) | -4 | 18 | nt | 3 | -23* | 1
CCC(=O)Nc1ccc2c(c1)OC[C@H](C)N(C(=O)CC1CC1)C[C@H](C)[C@H](OC)CN(C)C2=O | 96* | nt | -10 | 36 | -2 | -4
O=C(O)C[C@@H]1C[C@H]2c3cc(NC(=O)Nc4ccc(F)cc4)ccc3O[C@H]2[C@H](CO)O1 | 6 | nt | 3 | -18 | 3 | -2
COCC(=O)N1[C@@H](CO)[C@@H](c2ccc(-c3cccc(OC)c3)cc2)C12CN(C(C)=O)C2 | 1 | nt | -3 | nt | -1 | 1
C[C@H]1CN([C@@H](C)CO)C(=O)Cc2cc(NS(C)(=O)=O)ccc2O[C@H]1CN(C)S(=O)(=O)c1ccc(F)cc1 | 5 | nt | 23* | -1 | 0 | -3
